Tested on: human non-small-cell lung cancer cells (A549)
Assay: In vitro cytotoxicity
Format: cell-based
Details: not given
How it was run: (§1)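 Cells grown in DMEM with 10% FBS, penicillin/streptomycin, L-glutamine and 1 mM sodium pyruvate at 37 °C, 5% CO2. Seeded at 3 × 10^3 cells/well for 24 h, then exposed 72 h to test compound at 6.25, 12.5, 25, 50 and 100 μM; 5-FU as positive control. MTT 0.5 mg mL−1 for 3 h at 37 °C; formazan dissolved in DMSO, read at A570. Untreated cells set as 100% viability; IC50 given as mean ±SD, n = 3.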

Compound	Cytotoxic activity against A549 cells (in words)
COc1ccc(/C=C/c2nc3ccc(Br)cc3nc2/C=C/c2ccc(OC)cc2)cc1 [Compound 4l, 6-Bromo-2,3-bis[(E)-4-methoxystyryl]quinoxaline]	exhibited cytotoxic activities
Brc1ccc2nc(/C=C/c3cccs3)c(/C=C/c3cccs3)nc2c1 [Compound 4b, 6-Bromo-2,3-bis[(E)-2-(thiophen-2-yl)vinyl]quinoxaline]	exhibited cytotoxic activities
Clc1cccc(/C=C/c2nc3ccc(Br)cc3nc2/C=C/c2cccc(Cl)c2)c1 [Compound 4g, 6-Bromo-2,3-bis[(E)-3-chlorostyryl]quinoxaline]	exhibited cytotoxic activities
Brc1ccc2nc(/C=C/c3ccco3)c(/C=C/c3ccco3)nc2c1 [Compound 4a, 6-Bromo-2,3-bis[(E)-2-(furan-2-yl)vinyl]quinoxaline]	exhibited cytotoxic activities
COc1ccccc1/C=C/c1nc2ccc(Br)cc2nc1/C=C/c1ccccc1OC [Compound 4e, 6-Bromo-2,3-bis[(E)-2-methoxystyryl]quinoxaline]	exhibited cytotoxic activities
O=[N+]([O-])c1ccc2nc(/C=C/c3cccc(Cl)c3)c(/C=C/c3cccc(Cl)c3)nc2c1 [Compound 5g, 2,3-Bis[(E)-3-chlorostyryl]-6-nitroquinoxaline]	exhibited cytotoxic activities

Tested on: Hs68 (human foreskin fibroblast) cells
Assay: In vitro cytotoxicity
Format: cell-based
Details: Hs68, read-out: IC50 (concentration necessary for 50% inhibition), Hs68 cells
How it was run: as §1

Compound	IC50 [µM]
O=c1[nH]cc(F)c(=O)[nH]1 [5-FU, 5-Fluorouracil]	3.08 ± 0.4

Tested on: not listed separately
Assay: Solubility observation
Format: physicochemical
Details: compounds with two nitro groups

Compound	Solubility (in words)
O=[N+]([O-])c1cccc(/C=C/c2nc3ccc([N+](=O)[O-])cc3nc2/C=C/c2cccc([N+](=O)[O-])c2)c1 [Compound 5f, 6-Nitro-2,3-bis[(E)-3-nitrostyryl]quinoxaline]	reduced the solubility
O=[N+]([O-])c1ccc(/C=C/c2nc3ccc(Br)cc3nc2/C=C/c2ccc([N+](=O)[O-])cc2)cc1 [Compound 4k, 6-Bromo-2,3-bis[(E)-4-nitrostyryl]quinoxaline]	reduced the solubility
O=[N+]([O-])c1cccc(/C=C/c2nc3ccc(Br)cc3nc2/C=C/c2cccc([N+](=O)[O-])c2)c1 [Compound 4f, 6-Bromo-2,3-bis[(E)-3-nitrostyryl]quinoxaline]	reduced the solubility
O=[N+]([O-])c1ccc(/C=C/c2nc3ccc([N+](=O)[O-])cc3nc2/C=C/c2ccc([N+](=O)[O-])cc2)cc1 [Compound 5k, 6-Nitro-2,3-bis[(E)-4-nitrostyryl]quinoxaline]	reduced the solubility
